Changes are numbered by the printed parent chain. Calls of active or inactive are those of the source. No cut-off for these calls is given here.
Columns and labels:
[1] = molecular target: T1, Fatty-acid amide hydrolase 1 (Homo sapiens, UniProt O00519); test: Inhibition of human recombinant FAAH assessed as conversion of [3H]AEA to [3H]ethanolamine after 10 mins by liquid scintillation counter
T1 sequence (O00519 whole entry): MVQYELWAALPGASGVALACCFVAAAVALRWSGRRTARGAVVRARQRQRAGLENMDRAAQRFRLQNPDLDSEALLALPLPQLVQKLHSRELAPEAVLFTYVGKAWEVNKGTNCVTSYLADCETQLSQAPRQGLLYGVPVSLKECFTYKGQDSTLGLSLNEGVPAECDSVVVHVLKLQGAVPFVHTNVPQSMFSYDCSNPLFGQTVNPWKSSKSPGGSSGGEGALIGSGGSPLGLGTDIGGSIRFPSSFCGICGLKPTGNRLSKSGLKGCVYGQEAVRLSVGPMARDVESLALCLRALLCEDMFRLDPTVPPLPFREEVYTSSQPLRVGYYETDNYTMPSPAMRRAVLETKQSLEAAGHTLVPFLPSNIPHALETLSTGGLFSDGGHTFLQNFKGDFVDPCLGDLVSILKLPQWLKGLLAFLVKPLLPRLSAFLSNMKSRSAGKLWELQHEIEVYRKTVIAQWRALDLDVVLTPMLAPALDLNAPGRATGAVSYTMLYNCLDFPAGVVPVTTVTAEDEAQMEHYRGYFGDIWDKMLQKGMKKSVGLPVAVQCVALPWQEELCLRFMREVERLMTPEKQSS
Summary of the method: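 Human recombinant FAAH (6 ng protein, Tris-EDTA) with inhibitor in DMSO; [3H]AEA at 2 μM final, 10 min at 37 °C; stopped with ice-cold methanol–chloroform, [3H]ethanolamine in aqueous layer counted by liquid scintillation, buffer blanks subtracted; pIC50 from dose–response, mean ± SEM of three experiments in duplicate.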

[2] = molecular target: T2, Monoglyceride lipase (Homo sapiens) (UniProt Q99685); test: Inhibition of MAGL at 10^-4.5 to 10^-5 M after 30 mins by liquid scintillation counter in presence of DTT
T2 sequence (whole entry): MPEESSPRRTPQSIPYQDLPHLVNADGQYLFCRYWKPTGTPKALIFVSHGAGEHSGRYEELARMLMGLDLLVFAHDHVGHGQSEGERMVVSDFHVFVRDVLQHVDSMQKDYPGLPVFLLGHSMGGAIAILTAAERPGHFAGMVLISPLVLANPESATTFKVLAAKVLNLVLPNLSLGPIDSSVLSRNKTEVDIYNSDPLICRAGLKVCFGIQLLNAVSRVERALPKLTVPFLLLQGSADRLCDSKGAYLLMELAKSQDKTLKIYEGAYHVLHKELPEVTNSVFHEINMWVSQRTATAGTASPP
Summary of the method: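 Purified MAGL (3 ng; Tris pH 8.0, 50 mM, 0.1% BSA) preincubated 10 min at room temperature with inhibitor at 10−4.5 and 10−5 M or DMSO; DTT (10−2 M) then added, 15 min at 37 °C, before [3H]-2-OG hydrolysis assay as standard; activity normalized to respective control, n analysed by one-way ANOVA with Bonferroni test.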

[3] = test system: T3, Monoglyceride lipase (Homo sapiens), Q99685 [C208A]; test: Inhibition of human MAGL C208A mutant expressed in Escherichia coli
T3 sequence (whole entry): T2 sequence (whole entry) with C208A
Summary of the method: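 Homogenates of E. coli expressing wild-type or C201A, C208A, C242A or C208A/C242A mutant MAGL used as enzyme source in the [3H]-2-OG hydrolysis assay; n = 3 in duplicate.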

For CC(C)(C)c1ccc(CN2CCN(C(=S)Sc3ccc([N+](=O)[O-])cc3[N+](=O)[O-])CC2)cc1, the IC50 [1] was 1740 nM, the inhibition [2] was “inactive” and the inhibition [3] was “inactive”.

Source: ChEMBL document CHEMBL2157991, “Synthesis and pharmacological evaluation of 2,4-dinitroaryldithiocarbamate derivatives as novel monoacylglycerol lipase inhibitors” (J Med Chem, 2012)
